The target of experiment [1] is Tyrosine-protein kinase Lck (Homo sapiens) (UniProt P06239). Briefly: Equilibrium constant for competitive binding to p56 lck SH2 domain by SPR after 5th run. In outline: (§1)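 Injected at 5 μL/min over streptavidin chip bearing biotinylated EPQpYEEIPIA (500 nM loading); 10 mM HCl regeneration. Plateau RU vs peptide fitted by nonlinear regression (eq 15) for KS, KC fixed from direct binding.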

Experiment [2] has the same target. Kind of experiment: Equilibrium constant for competitive binding to p56 lck SH2 domain by SPR after 4th run. In outline:
as §1

For experiment [3] the target is unchanged. Kind of experiment: Equilibrium constant for competitive binding to p56 lck SH2 domain by SPR after 1st run. An outline of the steps: as §1
For experiment [4] the target is unchanged. Kind of experiment: Equilibrium constant for competitive binding to p56 lck SH2 domain by SPR after 3rd run. An outline of the steps:
as §1

Experiment [5] has the same target. Briefly: Equilibrium constant for competitive binding to p56 lck SH2 domain by SPR after 2nd run. In outline:
as §1

Molecules are shown by their SMILES.

Sequence of Tyrosine-protein kinase Lck (Homo sapiens) (P06239 2-509 limits assumed): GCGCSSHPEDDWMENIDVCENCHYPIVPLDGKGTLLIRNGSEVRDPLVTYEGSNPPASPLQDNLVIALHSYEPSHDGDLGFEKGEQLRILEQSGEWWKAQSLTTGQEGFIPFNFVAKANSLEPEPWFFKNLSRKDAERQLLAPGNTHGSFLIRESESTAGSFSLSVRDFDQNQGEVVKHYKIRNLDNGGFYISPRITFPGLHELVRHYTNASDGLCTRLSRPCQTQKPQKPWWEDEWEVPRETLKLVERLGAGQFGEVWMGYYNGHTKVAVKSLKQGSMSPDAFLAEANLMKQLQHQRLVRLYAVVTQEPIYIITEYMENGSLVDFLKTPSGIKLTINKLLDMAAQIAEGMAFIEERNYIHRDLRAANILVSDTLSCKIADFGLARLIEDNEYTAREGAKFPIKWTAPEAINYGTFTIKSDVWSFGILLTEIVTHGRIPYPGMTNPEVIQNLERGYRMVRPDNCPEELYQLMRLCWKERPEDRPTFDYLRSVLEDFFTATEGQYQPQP

For the compound `CC[C@H](C)[C@H](NC(=O)CNC(=O)[C@H](CCC(=O)O)NC(=O)[C@H](Cc1ccc(OP(=O)(O)O)cc1)NC(=O)[C@H](CCC(N)=O)NC(=O)CNC(=O)[C@@H](N)CCC(=O)O)C(=O)N1CCC[C@@H]1C(=O)O`, the Ks stood at 0.536 µM in experiment [1]; 261 nM in experiment [2]; 171 nM in experiment [3]; 242 nM in experiment [4]; 167 nM in experiment [5].
For the compound `CC[C@H](C)[C@H](NC(=O)[C@H](CCC(=O)O)NC(=O)[C@H](CCC(=O)O)NC(=O)[C@H](Cc1ccc(OP(=O)(O)O)cc1)NC(=O)[C@H](CCC(N)=O)NC(=O)CNC(=O)[C@@H](N)CCC(=O)O)C(=O)N1CCC[C@@H]1C(=O)O`, the Ks came out at 27.8 nM in experiment [2], 14.4 nM in experiment [3], 26.9 nM in experiment [4] and 22.8 nM in experiment [5].
Turning to `NC(=O)CC[C@H](NC(=O)CNC(=O)[C@@H](N)CCC(=O)O)C(=O)N[C@@H](Cc1ccc(OP(=O)(O)O)cc1)C(=O)N[C@@H](CCC(=O)O)C(=O)N[C@@H](CCC(=O)O)C(=O)NCC(=O)N1CCC[C@@H]1C(=O)O`, the Ks in experiment [1] worked out at 2.16 µM; in experiment [2] it was 938 nM; in experiment [3], 833 nM; in experiment [4], 908 nM; in experiment [5] it was 916 nM.
In the same order, the values of `CC[C@H](C)[C@H](NC(=O)[C@H](CCC(=O)O)NC(=O)CNC(=O)[C@H](Cc1ccc(OP(=O)(O)O)cc1)NC(=O)CNC(=O)[C@H](CCC(N)=O)NC(=O)[C@@H](N)CCC(=O)O)C(=O)N1CCC[C@@H]1C(=O)O` are 2.85 µM, 1250 nM, 1320 nM, 1220 nM and 982 nM.

The record behind these values is ChEMBL document CHEMBL1128297, “Determination of receptor-ligand kinetic and equilibrium binding constants using surface plasmon resonance: application to the lck SH2 domain and phosphotyrosyl peptides” (J Med Chem, 1995).
